Source: ChEMBL document CHEMBL2086284, “(Z)-1-aryl-3-arylamino-2-propen-1-ones, highly active stimulators of tubulin polymerization: synthesis, structure-activity relationship (SAR), tubulin polymerization, and cell growth inhibition studies” (J Med Chem, 2012)

Key:
DU-145 = assay: Cytotoxicity against androgen receptor-deficient human DU145 cells after 96 hrs by trypan blue exclusion assay; type: functional, cell-based; conditions: DU-145, 96 h
Outline: (§1)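 Cells grown in DMEM or RPMI with 10% FBS and penicillin-streptomycin. Seeded at 1.0 × 10^5 cells/mL/well in 6-well dishes; compounds were added 24 h later at various concentrations. Viable cells were counted by trypan blue exclusion from duplicate wells after 96 h of treatment, giving a dose-response endpoint.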

K562 = assay: Cytotoxicity against human K562 cells after 96 hrs by trypan blue exclusion assay; type: functional, cell-based; conditions: K562, 96 h; outline: as §1

SMILES | IC50 (DU-145) | IC50 (K562)
COc1cc(C(=O)/C=C\Nc2ccc3[nH]ccc3c2)c(Br)c(OC)c1OC | 150 nM | 200 nM
COc1cc(OC)c(N/C=C\C(=O)c2cc(OC)c(OC)c(OC)c2)c(OC)c1 | 75000 nM | 50000 nM
COc1cc(C(=O)/C=C\Nc2cc(O)ccc2Cl)cc(OC)c1OC | 750 nM | 2500 nM
COc1ccc(N/C=C\C(=O)c2cc(OC)c(OC)c(OC)c2[N+](=O)[O-])cc1 | 600 nM | 600 nM
COc1cc(C(=O)/C=C\Nc2ccc3[nH]ccc3c2)cc(OC)c1OC | 200 nM | 500 nM
COc1cc(C(=O)/C=C\Nc2cnc3ccccc3c2)cc(OC)c1OC | 500 nM | 750 nM
COc1ccccc1N/C=C\C(=O)c1cc(OC)c(OC)c(OC)c1 | 2500 nM | 2500 nM
COc1ccc(N/C=C\C(=O)c2cc(OC)c(OC)c(OC)c2)cc1 | 500 nM | 500 nM
COc1ccc(N/C=C\C(=O)c2cc(OC)c(OC)c(OC)c2)cc1Cl | 200 nM | 250 nM
COc1cc(OC)c(C(=O)/C=C\Nc2ccc(Cl)cc2)c(OC)c1 | 25000 nM | 25000 nM
COc1ccc(N/C=C\C(=O)c2cc(OC)c(OC)c(OC)c2)cc1F | 250 nM | 250 nM
COc1ccc(C(=O)/C=C\Nc2cc(OC)c(OC)c(OC)c2)cc1 | 50000 nM | 75000 nM
COc1cc(C(=O)/C=C\Nc2ccc(Cl)cc2)cc(OC)c1OC | 500 nM | 250 nM
COc1cc(C(=O)/C=C\Nc2cccc3[nH]ncc23)cc(OC)c1OC | 750 nM | 2500 nM
COc1ccc(N/C=C\C(=O)c2cc(OC)c(OC)c(OC)c2)cc1O | 100 nM | 100 nM
COc1cc(C(=O)/C=C\Nc2cccc(O)c2)cc(OC)c1OC | 750 nM | 500 nM
COc1cc(N/C=C\C(=O)c2cc(OC)c(OC)c(OC)c2)cc(OC)c1OC | 40000 nM | 25000 nM
COc1cc(C(=O)/C=C\Nc2ccc3[nH]c(C)cc3c2)cc(OC)c1OC | 600 nM | 750 nM
